In ChEMBL document CHEMBL1817567, “Design of benzimidazole- and benzoxazole-2-thione derivatives as inhibitors of bacterial hyaluronan lyase” (Eur J Med Chem, 2011):
≈ marks a conversion by molar mass, not a printed value. Values belong to the molecule of their own block, whether it stands above or below them. Calls of active or inactive are those of the source. The calls are words filed in the database; no cut-off is given here.

Columns and labels:
[1] = biological target: T1, Hyaluronidase (Bos taurus) (UniProt Q8SQG8+Q5E985); experiment: Inhibition of bovine testes hyaluronidase at 3800 uM after 30 mins at pH 5 by turbidimetric analysis; type: protein assay
[2] = biological target: T1, Hyaluronidase (Bos taurus); experiment: Inhibition of bovine testes hyaluronidase at 63 uM after 30 mins at pH 5 by turbidimetric analysis; type: protein assay
Streptococcus agalactiae [3] = experiment: Inhibition of Streptococcus agalactiae 4755 hyaluronidase at 200 uM after 30 mins at pH 5.0 by turbidimetric analysis
How it was run: (§1)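 SagHyal4755 (2.9 ng) with BSA and hyaluronan (2 mg/ml stock) in citrate–phosphate/NaCl buffer pH 5.0, 3.8% DMSO final, 30 min at 37 °C. Stopped by alkaline 2.5% CTAB, then 20 min at 25 °C. Residual-substrate turbidity read at 600 nm; no-inhibitor sample = 100%, no-enzyme sample = 0% activity. Enzyme-free compound controls were run.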

[4] = biological target: T1, Hyaluronidase (Bos taurus); experiment: Inhibition of bovine testes hyaluronidase at 130 uM after 30 mins at pH 5 by turbidimetric analysis; type: protein assay
[5] = biological target: T1, Hyaluronidase (Bos taurus); experiment: Inhibition of bovine testes hyaluronidase at 80 uM after 30 mins at pH 5 by turbidimetric analysis; type: protein assay
[6] = biological target: T1, Hyaluronidase (Bos taurus); experiment: Inhibition of bovine testes hyaluronidase at 200 uM after 30 mins at pH 5 by turbidimetric analysis; type: protein assay
[7] = biological target: T1, Hyaluronidase (Bos taurus); experiment: Inhibition of bovine testes hyaluronidase at 49 uM after 30 mins at pH 5 by turbidimetric analysis; type: protein assay
[8] = biological target: T1, Hyaluronidase (Bos taurus); experiment: Inhibition of bovine testes hyaluronidase at 150 uM after 30 mins at pH 5 by turbidimetric analysis; type: protein assay
[9] = Aqueous solubility of the compound in water; type: physicochemical
How it was run: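 Turbidity at 600 nm of test compound in DMSO added to citrate–phosphate buffer (pH 5 and pH 7.4), water and BSA (0.2 mg/ml stock), at various concentrations, read against a water reference. Enzyme testing used only concentrations showing no turbidity.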

[10] = biological target: T1, Hyaluronidase (Bos taurus); experiment: Inhibition of bovine testes hyaluronidase at 180 uM after 30 mins at pH 5 by turbidimetric analysis; type: protein assay
[11] = biological target: T1, Hyaluronidase (Bos taurus); experiment: Inhibition of bovine testes hyaluronidase at 2000 uM after 30 mins at pH 5 by turbidimetric analysis; type: protein assay
[12] = biological target: T1, Hyaluronidase (Bos taurus); experiment: Inhibition of bovine testes hyaluronidase at 380 uM after 30 mins at pH 5 by turbidimetric analysis; type: protein assay
[13] = biological target: T1, Hyaluronidase (Bos taurus); experiment: Inhibition of bovine testes hyaluronidase at 400 uM after 30 mins at pH 5 by turbidimetric analysis; type: protein assay
[14] = biological target: T1, Hyaluronidase (Bos taurus); experiment: Inhibition of bovine testes hyaluronidase at 170 uM after 30 mins at pH 5 by turbidimetric analysis; type: protein assay
Streptococcus agalactiae [15] = experiment: Inhibition of Streptococcus agalactiae 4755 hyaluronidase at 200 uM after 3 hrs at pH 7.4 by turbidimetric analysis
How it was run: (§2)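 Same turbidimetric hyaluronan-lyase assay at pH 7.4 (citrate–phosphate/NaCl): SagHyal4755 2.9 ng, hyaluronan (2 mg/ml stock), BSA, 3.8% DMSO final, 3 h at 37 °C. CTAB (2.5%, in 0.5 M NaOH) precipitation, 20 min at 25 °C, A600. Activity scaled between no-inhibitor and no-enzyme samples.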

[16] = biological target: T1, Hyaluronidase (Bos taurus); experiment: Inhibition of bovine testes hyaluronidase at 4200 uM after 30 mins at pH 5 by turbidimetric analysis; type: protein assay
[17] = biological target: T1, Hyaluronidase (Bos taurus); experiment: Inhibition of bovine testes hyaluronidase at 100 uM after 30 mins at pH 5 by turbidimetric analysis; type: protein assay
[18] = biological target: T1, Hyaluronidase (Bos taurus); experiment: Inhibition of bovine testes hyaluronidase at 190 uM after 30 mins at pH 5 by turbidimetric analysis; type: protein assay
[19] = biological target: T1, Hyaluronidase (Bos taurus); experiment: Inhibition of bovine testes hyaluronidase at 460 uM after 30 mins at pH 5 by turbidimetric analysis; type: protein assay
Streptococcus agalactiae [20] = experiment: Inhibition of Streptococcus agalactiae 4755 hyaluronidase at 380 uM after 30 mins at pH 5.0 by turbidimetric analysis; how it was run: as §1
[21] = Inhibition of Streptococcus agalactiae 4755 hyaluronidase at pH 7.4 after 3 hrs by turbidimetric analysis; how it was run: as §2
Streptococcus agalactiae [22] = experiment: Inhibition of Streptococcus agalactiae 4755 hyaluronidase at 460 uM after 30 mins at pH 5.0 by turbidimetric analysis; how it was run: as §1
Streptococcus agalactiae [23] = experiment: Inhibition of Streptococcus agalactiae 4755 hyaluronidase at 100 uM after 30 mins at pH 5.0 by turbidimetric analysis; how it was run: as §1
Streptococcus agalactiae [24] = experiment: Inhibition of Streptococcus agalactiae 4755 hyaluronidase at 170 uM after 30 mins at pH 5.0 by turbidimetric analysis; how it was run: as §1
Streptococcus agalactiae [25] = experiment: Inhibition of Streptococcus agalactiae 4755 hyaluronidase at 180 uM after 30 mins at pH 5.0 by turbidimetric analysis; how it was run: as §1
Streptococcus agalactiae [26] = experiment: Inhibition of Streptococcus agalactiae 4755 hyaluronidase at 49 uM after 30 mins at pH 5.0 by turbidimetric analysis; how it was run: as §1
Streptococcus agalactiae [27] = experiment: Inhibition of Streptococcus agalactiae 4755 hyaluronidase at 3800 uM after 30 mins at pH 5.0 by turbidimetric analysis; how it was run: as §1
Streptococcus agalactiae [28] = experiment: Inhibition of Streptococcus agalactiae 4755 hyaluronidase at 190 uM after 30 mins at pH 5.0 by turbidimetric analysis; how it was run: as §1
Streptococcus agalactiae [29] = experiment: Inhibition of Streptococcus agalactiae 4755 hyaluronidase at 400 uM after 30 mins at pH 5.0 by turbidimetric analysis; how it was run: as §1

Compound: CC(=O)n1c(=O)n(C(C)=O)c2ccccc21
inhibition [1]: inactive
inhibition [2]: inactive
inhibition (Streptococcus agalactiae [3]): inactive
inhibition [4]: inactive
inhibition [5]: inactive
inhibition [6]: inactive
inhibition [7]: inactive
inhibition [8]: inactive
solubility [9]: 200 µM (≈ 43.6 µg/mL)
inhibition [10]: inactive
inhibition [11]: inactive
inhibition [12]: inactive
inhibition [13]: inactive
inhibition [14]: inactive
inhibition (Streptococcus agalactiae [15]): 10%
inhibition [16]: inactive
inhibition [17]: inactive
inhibition [18]: inactive
inhibition [19]: inactive

Compound: CCn1c(=S)n(C(C)=O)c2ccccc21
inhibition [1]: inactive
inhibition [2]: inactive
inhibition [4]: inactive
inhibition (Streptococcus agalactiae [20]): 10%
inhibition [5]: inactive
inhibition [6]: inactive
inhibition [7]: inactive
inhibition [8]: inactive
solubility [9]: 380 µM (≈ 83.7 µg/mL)
inhibition [10]: inactive
inhibition [11]: inactive
inhibition [12]: inactive
inhibition [13]: inactive
inhibition [14]: inactive
inhibition [16]: inactive
IC50 [21]: 19 µM
inhibition [17]: inactive
inhibition [18]: inactive
inhibition [19]: inactive

Compound: COC(=O)c1ccc2oc(=S)n(C(=O)CCc3ccccc3)c2c1
inhibition [1]: inactive
inhibition [2]: inactive
inhibition (Streptococcus agalactiae [3]): 56%
inhibition [4]: inactive
inhibition [5]: inactive
inhibition [6]: inactive
inhibition [7]: inactive
inhibition [8]: inactive
solubility [9]: 200 µM (≈ 68.3 µg/mL)
inhibition [10]: inactive
inhibition [11]: inactive
inhibition [12]: inactive
inhibition [13]: inactive
inhibition [14]: inactive
inhibition [16]: inactive
IC50 [21]: 21 µM
inhibition [17]: inactive
inhibition [18]: inactive
inhibition [19]: inactive

Compound: CCCCCCCCCC(=O)n1c(=S)oc2ccccc21
inhibition [1]: inactive
inhibition [2]: inactive
inhibition [4]: inactive
inhibition [5]: inactive
inhibition [6]: inactive
inhibition [7]: inactive
inhibition [8]: inactive
solubility [9]: 100 µM (≈ 30.5 µg/mL)
inhibition [10]: inactive
inhibition [11]: inactive
inhibition [12]: inactive
inhibition [13]: inactive
inhibition [14]: inactive
inhibition [16]: inactive
IC50 [21]: 25 µM
inhibition [17]: inactive
inhibition (Streptococcus agalactiae [23]): 41%
inhibition [18]: inactive
inhibition [19]: inactive

Compound: Sc1nc2ccccc2o1
inhibition [1]: inactive
inhibition [2]: inactive
inhibition (Streptococcus agalactiae [27]): 42%
inhibition [4]: inactive
inhibition [5]: inactive
inhibition [6]: inactive
inhibition [7]: inactive
inhibition [8]: inactive
solubility [9]: 3800 µM (≈ 575 µg/mL)
inhibition [10]: inactive
inhibition [11]: inactive
inhibition [12]: inactive
inhibition [13]: inactive
inhibition [14]: inactive
inhibition [16]: inactive
IC50 [21]: 2540 µM
inhibition [17]: inactive
inhibition [18]: inactive
inhibition [19]: inactive

Compound: O=C(c1cccc(Cl)c1)n1c(=S)[nH]c2ccccc21
inhibition [1]: inactive
inhibition [2]: inactive
inhibition [4]: inactive
inhibition [5]: inactive
inhibition [6]: inactive
inhibition [7]: inactive
inhibition (Streptococcus agalactiae [29]): 16%
inhibition [8]: inactive
solubility [9]: 400 µM (≈ 116 µg/mL)
inhibition [10]: inactive
inhibition [11]: inactive
inhibition [12]: inactive
inhibition [13]: inactive
inhibition [14]: inactive
inhibition [16]: inactive
IC50 [21]: 70 µM
inhibition [17]: inactive
inhibition [18]: inactive
inhibition [19]: inactive

Continued, values first:

inhibition [1]: inactive
inhibition (Streptococcus agalactiae [22]): 20%
inhibition [2]: inactive
inhibition [4]: inactive
inhibition [5]: inactive
inhibition [6]: inactive
inhibition [7]: inactive
inhibition [8]: inactive
solubility [9]: 460 µM (≈ 88.4 µg/mL)
inhibition [10]: inactive
inhibition [11]: inactive
inhibition [12]: inactive
inhibition [13]: inactive
inhibition [14]: inactive
inhibition [16]: inactive
IC50 [21]: 17 µM
inhibition [17]: inactive
inhibition [18]: inactive
inhibition [19]: inactive
Compound: CC(=O)n1c(=S)[nH]c2ccccc21

inhibition [1]: inactive
inhibition [2]: inactive
inhibition (Streptococcus agalactiae [24]): 14%
inhibition [4]: inactive
inhibition [5]: inactive
inhibition [6]: inactive
inhibition [7]: inactive
inhibition [8]: inactive
solubility [9]: 170 µM (≈ 42.2 µg/mL)
inhibition [10]: inactive
inhibition [11]: inactive
inhibition [12]: inactive
inhibition [13]: inactive
inhibition [14]: inactive
inhibition [16]: inactive
IC50 [21]: 16 µM
inhibition [17]: inactive
inhibition [18]: inactive
inhibition [19]: inactive
Compound: CCCCCC(=O)n1c(=S)[nH]c2ccccc21

inhibition (Streptococcus agalactiae [25]): 4%
inhibition [1]: inactive
inhibition [2]: inactive
inhibition [4]: inactive
inhibition [5]: inactive
inhibition [6]: inactive
inhibition [7]: inactive
inhibition [8]: inactive
solubility [9]: 180 µM (≈ 37.1 µg/mL)
inhibition [10]: inactive
inhibition [11]: inactive
inhibition [12]: inactive
inhibition [13]: inactive
inhibition [14]: inactive
inhibition [16]: inactive
IC50 [21]: 26 µM
inhibition [17]: inactive
inhibition [18]: inactive
inhibition [19]: inactive
Compound: CCC(=O)n1c(=S)[nH]c2ccccc21

inhibition [1]: inactive
inhibition [2]: inactive
inhibition [4]: inactive
inhibition [5]: inactive
inhibition [6]: inactive
inhibition [7]: inactive
inhibition [8]: inactive
solubility [9]: 49 µM (≈ 14.2 µg/mL)
inhibition [10]: inactive
inhibition (Streptococcus agalactiae [26]): 50%
inhibition [11]: inactive
inhibition [12]: inactive
inhibition [13]: inactive
inhibition [14]: inactive
inhibition [16]: inactive
IC50 [21]: 12 µM
inhibition [17]: inactive
inhibition [18]: inactive
inhibition [19]: inactive
Compound: CCCCCC(=O)n1c(=S)n(C(C)=O)c2ccccc21

inhibition [1]: inactive
inhibition [2]: inactive
inhibition (Streptococcus agalactiae [28]): 7%
inhibition [4]: inactive
inhibition [5]: inactive
inhibition [6]: inactive
inhibition [7]: inactive
inhibition [8]: inactive
solubility [9]: 190 µM (≈ 41.9 µg/mL)
inhibition [10]: inactive
inhibition [11]: inactive
inhibition [12]: inactive
inhibition [13]: inactive
inhibition [14]: inactive
inhibition [16]: inactive
IC50 [21]: 20 µM
inhibition [17]: inactive
inhibition [18]: inactive
inhibition [19]: inactive
Compound: CCCC(=O)n1c(=S)[nH]c2ccccc21
